Experimental data from ChEMBL document CHEMBL4837193 (Eur J Med Chem, 2021).
One block for each compound: values may come before it. Active and inactive are the calls of the source. The calls are words filed in the database; no cut-off is given here.

Tests used:
HeLa [1] = experiment: Induction of apoptosis in human HeLa cells assessed as effect on Bax level incubated for 24 hrs by Western blot analysis; type: functional, cell-based
Outline: (§1)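 HeLa cells treated as for cell-cycle analysis (30, 60, 120 nM, 24 h), then lysed and protein quantified. Lysates boiled 5 min, run on SDS-PAGE and transferred to PVDF. Membranes blocked in 5% skim milk 1 h at RT, primary antibodies overnight at 4 °C, β-actin/GAPDH as loading controls. Secondary antibody 1:4000 for 2 h at RT. Mean ± SD of three independent experiments.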

HeLa [2] = experiment: Induction of apoptosis in human HeLa cells assessed as necrotic cells at 30 nM after 24 hrs by AnnexinV/PI-staining based flow cytometry (reference value: 0.093 %)
HeLa [3] = experiment: Induction of apoptosis in human HeLa cells assessed as late apoptotic cells at 30 nM after 24 hrs by AnnexinV/PI-staining based flow cytometry (reference value: 0.884 %)
HeLa [4] = experiment: Induction of apoptosis in human HeLa cells assessed as early apoptotic cells at 30 nM after 24 hrs by AnnexinV/PI-staining based flow cytometry (reference value: 2.87%)
HeLa [5] = experiment: Cell cycle arrest in human HeLa cells assessed as increase in cells accumulation at S phase at 60 nM measured after 24 hrs by propidium iodide staining based flow cytometric analysis (reference value: 20.29 %); type: functional
HeLa [6] = experiment: Cell cycle arrest in human HeLa cells assessed as increase in cells accumulation at S phase at 120 nM measured after 24 hrs by propidium iodide staining based flow cytometric analysis (reference value: 20.29 %); type: functional
HCT-116 = experiment: Antiproliferative activity against human HCT-116 cells assessed as cell growth inhibition after 48 hrs by MTT assay; type: functional, cell-based; conditions: HCT-116, 48 h
Outline: (§2)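 Cells grown at 37 °C with CO2 in RPMI-1640 or DMEM plus 10% FBS. Seeded at 2 × 10³ per well, attached 24 h, then medium changed. Compound exposure 48 h at 37 °C, DMSO 0.1% as vehicle. MTT added and incubated a further 4 h. Crystals dissolved, absorbance read at 570 nm. IC50 from curve fitting, mean ± SD of three independent experiments.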

HEK293 = experiment: Antiproliferative activity against human HEK293 cells assessed as cell growth inhibition after 48 hrs by MTT assay; type: cell-based; conditions: HEK293, 48 h; outline: as §2
HT-29 = experiment: Antiproliferative activity against human HT29 cells assessed as cell growth inhibition after 48 hrs by MTT assay; type: functional, cell-based; conditions: HT-29, 48 h
HeLa [7] = experiment: Cell cycle arrest in human HeLa cells assessed as increase in cells accumulation at G2/M phase at 30 nM measured after 24 hrs by propidium iodide staining based flow cytometric analysis (reference value: 12.49 %); type: functional
HeLa [8] = experiment: Induction of cell cycle arrest in human Hela cells assessed as increase in cyclin B1 expression measured after 24 hrs by Western blot analysis relative to control; type: functional, cell-based; conditions: dose 30-120 nM; outline: as §1
HeLa [9] = experiment: Induction of apoptosis in human HeLa cells assessed as increase in cleaved PARP level incubated for 24 hrs by Western blot analysis; type: functional, cell-based; outline: as §1
HeLa [10] = experiment: Induction of apoptosis in human HeLa cells assessed as necrotic cells at 60 nM after 24 hrs by AnnexinV/PI-staining based flow cytometry (reference value: 0.093 %)
HeLa [11] = experiment: Cell cycle arrest in human HeLa cells assessed as increase in cells accumulation at G0/G1 phase at 120 nM measured after 24 hrs by propidium iodide staining based flow cytometric analysis (reference value: 67.22 %); type: functional
HeLa [12] = experiment: Cell cycle arrest in human HeLa cells assessed as increase in cells accumulation at G2/M phase at 60 nM measured after 24 hrs by propidium iodide staining based flow cytometric analysis (reference value: 12.49 %); type: functional
A549 = experiment: Antiproliferative activity against human A549 cells assessed as cell growth inhibition after 48 hrs by MTT assay; type: functional, cell-based; conditions: A549, 48 h; outline: as §2
HeLa [13] = experiment: Cell cycle arrest in human HeLa cells assessed as increase in cells accumulation at S phase at 30 nM measured after 24 hrs by propidium iodide staining based flow cytometric analysis (reference value: 20.29 %); type: functional
Tubulin (Homo sapiens) [14] = molecular target: T1, Tubulin (Homo sapiens) (UniProt P68371+Q9H4B7+P0DPH7+P68366+Q13509+Q71U36+P04350+Q3ZCM7+P07437+P68363+Q9BQE3+Q6PEY2+Q13885+Q9BVA1+Q9BUF5); experiment: Inhibition of tubulin polymerization (unknown origin) at 10 uM measured after 30 mins every 1 min for 20 mins by spectrophotometric method; type: protein-complex assay
Outline: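 Tubulin at 2 mg/mL in PEM buffer (100 mM PIPES pH 6.9, 1 mM MgCl2, 1 mM EGTA, 5% glycerol) preincubated on ice with compound or DMSO, then GTP added. After 0.5 h, A340 read every 1 min for 20 min at 37 °C. Plateau values used. Single-point inhibition at 10 µM; IC50 is the concentration halving polymerization at 20 min, mean ± SD of three experiments.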

HeLa [15] = experiment: Induction of cell cycle arrest in human Hela cells assessed as decrease in cdc2 expression measured after 24 hrs by Western blot analysis relative to control; type: functional, cell-based; conditions: dose 30-120 nM; outline: as §1
HeLa [16] = experiment: Cell cycle arrest in human HeLa cells assessed as increase in cells accumulation at G2/M phase at 120 nM measured after 24 hrs by propidium iodide staining based flow cytometric analysis (reference value: 12.49 %); type: functional
HeLa [17] = experiment: Cell cycle arrest in human HeLa cells assessed as increase in cells accumulation at G0/G1 phase at 30 nM measured after 24 hrs by propidium iodide staining based flow cytometric analysis (reference value: 67.22 %); type: functional
HeLa [18] = experiment: Induction of apoptosis in human HeLa cells assessed as necrotic cells at 120 nM after 24 hrs by AnnexinV/PI-staining based flow cytometry (reference value: 0.093 %)
HepG2 = experiment: Antiproliferative activity against human HepG2 cells assessed as cell growth inhibition after 48 hrs by MTT assay; type: functional, cell-based; conditions: HepG2, 48 h; outline: as §2
Tubulin = experiment: Inhibition of tubulin polymerization (unknown origin) measured afer 30 mins every 1 min for 20 mins by spectrophotometric method; type: protein-complex assay, Homo sapiens
Outline: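 Tubulin at 2 mg/mL in PEM buffer (100 mM PIPES pH 6.9, 1 mM MgCl2, 1 mM EGTA, 5% glycerol) preincubated on ice with compound or DMSO, then GTP added. After 0.5 h, A340 read every 1 min for 20 min at 37 °C. Plateau values used.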

HeLa [19] = experiment: Induction of apoptosis in human HeLa cells assessed as late apoptotic cells at 120 nM after 24 hrs by AnnexinV/PI-staining based flow cytometry (reference value: 0.884 %)
HeLa [20] = experiment: Induction of apoptosis in human HeLa cells assessed as early apoptotic cells at 60 nM after 24 hrs by AnnexinV/PI-staining based flow cytometry (reference value: 2.87%)
HeLa [21] = experiment: Induction of apoptosis in human HeLa cells assessed as late apoptotic cells at 60 nM after 24 hrs by AnnexinV/PI-staining based flow cytometry (reference value: 0.884 %)
HeLa [22] = experiment: Antiproliferative activity against human HeLa cells assessed as cell growth inhibition after 48 hrs by MTT assay; type: functional, cell-based; outline: as §2
Tubulin (Homo sapiens) [23] = molecular target: T1, Tubulin (Homo sapiens); experiment: Inhibition of […]colchicine binding to tubulin (unknown origin) at 4 uM incubated for 45 mins by fluorescence assay relative to control; type: protein-complex assay
Outline: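 Tubulin (4 µM) preincubated 45 min at 37 °C with test agent (20–80 µM), then colchicine (4 µM) added. After a further 45 min at 37 °C, fluorescence read at excitation 340 nm and emission 435 nm, with buffer blank subtracted.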

T47D = experiment: Antiproliferative activity against human T47D cells assessed as cell growth inhibition after 48 hrs by MTT assay; type: functional, cell-based
HeLa [24] = experiment: Cell cycle arrest in human HeLa cells assessed as increase in cells accumulation at G0/G1 phase at 60 nM measured after 24 hrs by propidium iodide staining based flow cytometric analysis (reference value: 49.85 %); type: functional
HeLa [25] = experiment: Induction of apoptosis in human HeLa cells assessed as early apoptotic cells at 120 nM after 24 hrs by AnnexinV/PI-staining based flow cytometry (reference value: 2.87%)

Structure (SMILES): COc1cc(-c2ccnc3nc(-c4ccc(Cl)c(Cl)c4)nn23)cc(OC)c1OC
IC50 (HeLa [22]): > 30 µM

Structure (SMILES): COC(=O)c1ccc(-c2ccnc3nc(-c4cc(OC)c(OC)c(OC)c4)nn23)cc1
IC50 (HeLa [22]): > 30 µM

Structure (SMILES): COc1ccc(-c2ccnc3nc(-c4cc(OC)c(OC)c(OC)c4)nn23)cc1Cl
IC50 (HeLa [22]): > 30 µM

Structure (SMILES): COc1cc(-c2nc3nccc(-c4cc(OC)c(OC)c(OC)c4)n3n2)cc(OC)c1OC
IC50 (HeLa [22]): > 30 µM

Structure (SMILES): COc1ccc(-c2ccnc3nc(-c4cc(OC)c(OC)c(OC)c4)nn23)cc1[N+](=O)[O-]
IC50 (HeLa [22]): > 30 µM

Structure (SMILES): COc1cc(-c2nc3nccc(-c4cccs4)n3n2)cc(OC)c1OC
IC50 (HeLa [22]): > 30 µM

Structure (SMILES): COc1cc(-c2ccnc3nc(-c4ccc(C)cc4)nn23)cc(OC)c1OC
IC50 (HeLa [22]): > 30 µM

Structure (SMILES): COc1cc(-c2nc3nccc(-c4ccco4)n3n2)cc(OC)c1OC
IC50 (HeLa [22]): > 30 µM

Structure (SMILES): COc1cc(-c2nc3nccc(-c4ccc(Cl)c(Cl)c4)n3n2)cc(OC)c1OC
IC50 (HeLa [22]): > 30 µM

Structure (SMILES): COc1cc(-c2nc3nccc(-c4ccccc4C)n3n2)cc(OC)c1OC
IC50 (HeLa [22]): > 30 µM

The next compounds have a lower IC50 (HeLa [22]) than those just listed; values first:

IC50 (HCT-116): 18.4 µM
IC50 (HT-29): 0.24 µM
IC50 (A549): 6.05 µM
inhibition (Tubulin (Homo sapiens) [14]): 94%
IC50 (HepG2): 14.7 µM
IC50 (Tubulin): 1.3 µM
IC50 (HeLa [22]): 0.06 µM
inhibition (Tubulin (Homo sapiens) [23]): Dose-Dependent Effect
IC50 (T47D): 3.49 µM
Structure (SMILES): COc1ccc(-c2nc3nccc(-c4cc(OC)c(OC)c(OC)c4)n3n2)cc1O
Activity (HeLa [1]): inactive
Activity (HeLa [2]): 0.329%
Activity (HeLa [3]): 5.61%
Activity (HeLa [4]): 8.5%
Activity (HeLa [5]): 27.84%
Activity (HeLa [6]): 24.67%
IC50 (HEK293): > 100 µM
Activity (HeLa [7]): 16.18%
Activity (HeLa [8]): Dose-Dependent Effect
Activity (HeLa [9]): Active
Activity (HeLa [10]): 1.07%
Activity (HeLa [11]): 29.01%
Activity (HeLa [12]): 22.81%
Activity (HeLa [13]): 17.79%
Activity (HeLa [15]): Active
Activity (HeLa [16]): 46.82%
Activity (HeLa [17]): 66.03%
Activity (HeLa [18]): 2.37%
Activity (HeLa [19]): 19.3%
Activity (HeLa [20]): 10.5%
Activity (HeLa [21]): 8.85%
Activity (HeLa [24]): 49.85%
Activity (HeLa [25]): 14.3%

IC50 (HeLa [22]): 22.2 µM
Structure (SMILES): COc1cc(-c2nc3nccc(-c4ccc(NC(C)=O)cc4)n3n2)cc(OC)c1OC

IC50 (HeLa [22]): 0.9 µM
Structure (SMILES): COc1ccc(-c2nc3nccc(-c4cc(OC)c(OC)c(OC)c4)n3n2)cc1

IC50 (HCT-116): 91.1 µM
IC50 (HT-29): 11.5 µM
IC50 (A549): > 100 µM
inhibition (Tubulin (Homo sapiens) [14]): 12%
IC50 (HepG2): 41.2 µM
IC50 (HeLa [22]): 0.4 µM
IC50 (T47D): > 100 µM
Structure (SMILES): COc1ccc(-c2ccnc3nc(-c4cc(OC)c(OC)c(OC)c4)nn23)cc1N
IC50 (HEK293): > 100 µM
